# Data published in ChEMBL document CHEMBL1155964, “Discovery of diarylpyridine derivatives as novel non-nucleoside HIV-1 reverse transcriptase inhibitors” (Bioorg Med Chem Lett, 2009).
# Assays:
# [1] = system: Human immunodeficiency virus 1; assay: Antiviral activity against HIV1 NL4-3 infected in human TZM-bl cells assessed as inhibition of viral replication; type: functional, organism-based; settings: Human immunodeficiency virus 1, NL4-3, TZM-bl
# Summary of the method: (§1)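 Tested in triplicate and reported as means ± SD. The RTMDR1 strain carries the RT mutations 74V, 41L, 106A and 215Y.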
# [2] = system: Human immunodeficiency virus 1; assay: Antiviral activity against HIV1 RTMDR1 infected in human TZM-bl cells assessed as inhibition of viral replication; type: functional, organism-based; settings: Human immunodeficiency virus 1, RTMDR1, TZM-bl; summary of the method: as §1
# [3] = Cytotoxicity against human TZM-bl cells; type: cell-based
# [4] = Selectivity index, ratio of CC50 for human TZM-bl cells to EC50 for HIV1 NL4-3; type: toxicity, cell-based; settings: read-out: Ratio CC50/EC50
# [5] = Selectivity index, ratio of CC50 for human TZM-bl cells to EC50 for HIV1 RTMDR1; type: toxicity, cell-based; settings: read-out: Ratio CC50/EC50
# MT2 = assay: Cytotoxicity against human MT2 cells after 4 days by XTT assay; type: cell-based; settings: mt2, 96 h
# [6] = system: Human immunodeficiency virus 1; assay: Antiviral activity against HIV1 3B infected in human MT2 cells assessed as inhibition of viral replication by p24 antigen assay; type: functional, organism-based; settings: Human immunodeficiency virus 1, 3B
# Summary of the method: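 HIV-1 IIIB replication in MT-2 cells, read as p24 production by ELISA. […] Tested in triplicate; means ± SD.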
# [7] = Selectivity index, ratio of CC50 for human MT2 cells to EC50 for HIV1 3B; type: toxicity, cell-based; settings: read-out: Ratio CC50/EC50
# Summary of the method: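 HIV-1 IIIB replication in MT-2 cells, measured by p24 ELISA to give the EC50. Cytotoxicity in uninfected MT-2 cells measured by XTT to give the CC50. Each run in triplicate and reported as means ± SD. SI = CC50/EC50.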
# [8] = system: Human immunodeficiency virus 1; assay: Antiviral activity against HIV1 3B infected in human MT4 cells assessed as inhibition of viral replication; type: functional, organism-based; settings: Human immunodeficiency virus 1, 3B
# [9] = Selectivity index, ratio of CC50 for human MT4 cells to EC50 for HIV1 3B
smiles,measurement,setting,value
Cc1cc(C)c(Nc2ccnc(Nc3ccc(C#N)cc3)n2)c(C)c1 [DAPIVIRINE],EC50,[1],0.62 nM
same,EC50,[2],0.298 nM
same,CC50,[3],> 0.304 µM
same,selectivity ratio,[4],> 490
same,selectivity ratio,[5],> 1020
Cc1cc(C#CC(C)(C)O)cc(C)c1Oc1ccc([N+](=O)[O-])c(Nc2ccc(C#N)cc2)n1,CC50,MT2,8.91 µM
same,EC50,[6],23300 nM
same,selectivity ratio,[7],< 1
same,EC50,[1],41300 nM
same,EC50,[2],25500 nM
same,CC50,[3],> 45.2 µM
same,selectivity ratio,[4],> 1.09
same,selectivity ratio,[5],> 1.78
Cc1cc(CO)cc(C)c1Oc1ccc([N+](=O)[O-])c(Nc2ccc(C#N)cc2)n1,CC50,MT2,116 µM
same,EC50,[6],192 nM
same,selectivity ratio,[7],603
same,EC50,[1],477 nM
same,EC50,[2],877 nM
same,CC50,[3],> 51.3 µM
same,selectivity ratio,[4],> 108
same,selectivity ratio,[5],> 58
Cc1cc(C#CC(C)(C)O)cc(C)c1Oc1ccc(N)c(Nc2ccc(C#N)cc2)n1,CC50,MT2,3.54 µM
same,EC50,[6],1580 nM
same,selectivity ratio,[7],2
same,EC50,[1],241 nM
same,EC50,[2],531 nM
same,CC50,[3],8.73 µM
same,selectivity ratio,[4],36
same,selectivity ratio,[5],16
C#Cc1cc(C)c(Oc2ccc(N)c(Nc3ccc(C#N)cc3)n2)c(C)c1,CC50,MT2,8.25 µM
same,EC50,[6],424 nM
same,selectivity ratio,[7],20
same,EC50,[1],6.7 nM
same,EC50,[2],9.03 nM
same,CC50,[3],9.94 µM
same,selectivity ratio,[4],1480
same,selectivity ratio,[5],1100
C#Cc1cc(C)c(Oc2ccc([N+](=O)[O-])c(Nc3ccc(C#N)cc3)n2)c(C)c1,CC50,MT2,174 µM
same,EC50,[6],677 nM
same,selectivity ratio,[7],256
same,EC50,[1],111 nM
same,EC50,[2],215 nM
same,CC50,[3],> 52.1 µM
same,selectivity ratio,[4],> 469
same,selectivity ratio,[5],> 242
Cc1cc(C)c(Oc2ccc([N+](=O)[O-])c(Nc3ccc(C#N)cc3)n2)c(C)c1,CC50,MT2,503 µM
same,EC50,[6],118 nM
same,selectivity ratio,[7],4260
same,EC50,[1],22.9 nM
same,EC50,[2],55.2 nM
same,CC50,[3],> 53.5 µM
same,selectivity ratio,[4],> 2340
same,selectivity ratio,[5],> 969
Cc1cc(C#N)cc(C)c1Oc1ccc(N)c(Nc2ccc(C#N)cc2)n1,CC50,MT2,31.8 µM
same,EC50,[6],1.4 nM
same,selectivity ratio,[7],22700
same,EC50,[1],0.68 nM
same,EC50,[2],0.96 nM
same,CC50,[3],8.98 µM
same,selectivity ratio,[4],13200
same,selectivity ratio,[5],9350
Cc1cc(C#N)cc(C)c1Oc1ccc([N+](=O)[O-])c(Nc2ccc(C#N)cc2)n1,CC50,MT2,50.1 µM
same,EC50,[6],135 nM
same,selectivity ratio,[7],371
same,EC50,[1],22.1 nM
same,EC50,[2],21.1 nM
same,CC50,[3],> 52 µM
same,selectivity ratio,[4],> 2350
same,selectivity ratio,[5],> 2460
Cc1cccc(C)c1Oc1ccc(N)c(Nc2ccc(C#N)cc2)n1,CC50,MT2,29.9 µM
same,EC50,[6],576 nM
same,selectivity ratio,[7],52
same,EC50,[1],4.02 nM
same,EC50,[2],3.78 nM
same,CC50,[3],8.14 µM
same,selectivity ratio,[4],2020
same,selectivity ratio,[5],2150
Cc1cc(CO)cc(C)c1Oc1ccc(N)c(Nc2ccc(C#N)cc2)n1,CC50,MT2,2.19 µM
same,EC50,[6],6 nM
same,selectivity ratio,[7],391
same,EC50,[1],10.9 nM
same,EC50,[2],25.1 nM
same,CC50,[3],9.34 µM
same,selectivity ratio,[4],857
same,selectivity ratio,[5],372
Cc1cc(I)cc(C)c1Oc1ccc(N)c(Nc2ccc(C#N)cc2)n1,CC50,MT2,23.5 µM
same,EC50,[6],79 nM
same,selectivity ratio,[7],297
same,EC50,[1],7.6 nM
same,EC50,[2],5.13 nM
same,CC50,[3],16.7 µM
same,selectivity ratio,[4],2200
same,selectivity ratio,[5],3260
Cc1cc(I)cc(C)c1Oc1ccc([N+](=O)[O-])c(Nc2ccc(C#N)cc2)n1,CC50,MT2,148 µM
same,EC50,[6],2430 nM
same,selectivity ratio,[7],61
same,EC50,[1],61 nM
same,EC50,[2],94.3 nM
same,CC50,[3],> 41.1 µM
same,selectivity ratio,[4],> 675
same,selectivity ratio,[5],> 436
Cc1cc(C)c(Oc2ccc(N)c(Nc3ccc(C#N)cc3)n2)c(C)c1,CC50,MT2,10.6 µM
same,EC50,[6],58 nM
same,selectivity ratio,[7],182
same,EC50,[1],1.67 nM
same,EC50,[2],1.2 nM
same,CC50,[3],18.6 µM
same,selectivity ratio,[4],11200
same,selectivity ratio,[5],15500
Cc1cc(C#N)cc(C)c1Oc1nc(Nc2ccc(C#N)cc2)nc(N)c1Br [ETRAVIRINE],EC50,[8],1.58 nM
same,selectivity ratio,[9],63100
Cc1cccc(C)c1Oc1ccc([N+](=O)[O-])c(Nc2ccc(C#N)cc2)n1,CC50,MT2,110 µM
same,EC50,[6],1030 nM
same,selectivity ratio,[7],107
same,EC50,[1],234 nM
same,EC50,[2],128 nM
same,CC50,[3],> 55.6 µM
same,selectivity ratio,[4],> 238
same,selectivity ratio,[5],> 433
